Measured values pooled from the literature.
Each line is one published result; the experiments were not run side by side.
Target: Cannabinoid receptor 1 (CNR1, Homo sapiens, UniProt P21554)

`CCCCC/C=C\C/C=C\C/C=C\C/C=C\CCCC(=O)N[C@H](C)CO` has a Ki of 19.8 nM (ligand displacement; radioligand; cell membranes).
The Ki of `CCCCCc1cc(O)c2c(c1)OC(C)(C)[C@@H]1CC=C(C)[C@H](O)[C@@H]21` is reported as 31 nM (ligand displacement; radioligand; cell membranes).
For `CC1(C)C(C(=O)c2cn(CCCCCF)c3ccccc23)C1(C)C`, the EC50 was 159 nM (GTPγS binding; agonist; radiometric; cell membranes).
For `O=C(c1ccc2c(c1)c1ccccc1n2CCN1CCOCC1)c1cc2ccccc2[nH]1`, the Ki was 1200 nM (ligand displacement; radioligand; cell membranes).
`CCOC(=O)[C@H](CSC)NC(=O)c1ccc(C2CC2)c(Cc2ccc(F)cc2)n1` has a Ki of 19 nM (ligand displacement; radioligand; cell membranes).
With `N#Cc1c(Oc2cccc(OS(=O)(=O)CCCC(F)(F)F)c2)cccc1C(F)(F)F` the EC50 was 519 nM (calcium signal; agonist).
The Kb of `CC/C(=C(\c1ccc(O)cc1)c1ccc(OCCN(C)C)cc1)c1ccccc1` is reported as 1600 nM (cAMP; antagonist).
The EC50 of `CC(C)C(NC(=O)c1nn(Cc2ccc(F)cc2)c2ccccc12)C(N)=O` (centres unmarked) is reported as 3.44 nM (calcium signal; agonist).
`CCOC(=O)C(CC)(CCCSCCOCCOCCNc1ccc([N+](=O)[O-])c2nonc12)NC(=O)c1ccc(C2CC2)c(Cc2ccc(F)cc2)n1` (racemic) gave a Ki of 383 nM (ligand displacement; radioligand; cell membranes).
For `CCCCCc1cc(O)c(C/C=C(\C)CCC=C(C)C)c(O)c1`, the Ki was 3090 nM (ligand displacement; radioligand; cell membranes).
For `CCOC(=O)C(CC)(CCCSCCOCCOCCOCCNC(=O)OC(C)(C)C)NC(=O)c1ccc(C2CC2)c(Cc2ccc(F)cc2)n1` (centres unmarked), the Ki was 589 nM (ligand displacement; radioligand; cell membranes).
For `CCCc1cc(O)c2c(c1)OC(C)(C)c1ccc(C)cc1-2`, the Ki was 565 nM (ligand displacement; radioligand; cell membranes).
With `C=CCC(CC)(NC(=O)c1ccc(C2CC2)c(Cc2ccc(F)cc2)n1)C(=O)OCC` (centres unmarked) the Ki was 2.9 nM (ligand displacement; radioligand; cell membranes).
With `C=C(C)[C@@H]1CCC(C)=C[C@H]1c1c(O)cc(CCC)cc1O` the Ki was 503 nM (ligand displacement; radioligand; cell membranes).
